Reference: ChEMBL document CHEMBL3046214, “Friedelane triterpenes from Celastrus vulcanicola as photosynthetic inhibitors” (J Agric Food Chem, 2010)
One block for each molecule: values may come before it. Calls of active or inactive are those of the source. The calls are words filed in the database; no cut-off is given here.

Key:
Spinacia oleracea [1] = experiment: Inhibition of photophosphorylation in Spinacia oleracea (spinach) leaves chloroplasts by titrimetry; assay type: functional
In short: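 Intact spinach chloroplasts (20 μg Chl/mL) were osmotically broken in 3 mL of weakly buffered medium: 100 mM sorbitol, 10 mM KCl, 5 mM MgCl2, 0.5 mM KCN, 1 mM tricine-KOH pH 8.0, 50 μM MV and 1 mM ADP. ATP synthesis was taken from the medium alkalization rate in the linear part of illumination, calibrated by HCl back-titration, as μmol ATP (mg Chl)-1 h-1. I50 was obtained from concentration-activity plots; three replicates.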

Spinacia oleracea [2] = experiment: Increase in Magnesium-transporting ATPase activity in Spinacia oleracea (spinach) leaves chloroplasts thylakoids at 3 mM
In short: (§1)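 Spinach chloroplasts were isolated in 350 mM sorbitol, 5 mM ascorbate, 20 mM MES pH 6.5, centrifuged at 3000g for 60 s, washed, and resuspended in 35 mM HEPES pH 7.6. Light-triggered Mg2+-ATPase activity of thylakoid membranes was measured as released inorganic phosphate. Ammonium chloride served as positive control.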

Spinacia oleracea [3] = experiment: Increase in Magnesium-transporting ATPase activity in Spinacia oleracea (spinach) leaves chloroplasts thylakoids at 2 mM; in short: as §1
Spinacia oleracea [4] = experiment: Increase in Magnesium-transporting ATPase activity in Spinacia oleracea (spinach) leaves chloroplasts thylakoids at 1 mM; in short: as §1
Lolium perenne [5] = experiment: Inhibition of photosynthetic efficiency in Lolium perenne (perennial ryegrass) at 200 uM measured 24 to 72 hr post compound application; assay type: functional
In short: (§2)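 Greenhouse L. perenne sprayed 18 days after emergence (20 mM DMSO stock diluted into 0.05% Tween-20; vehicle-sprayed controls). Leaves dark-adapted 15 min, then excited with 3000 μmol photons m-2 s-1 red light (650 nm) from three LEDs. OJIP transients recorded at room temperature with a Handy PEA. PI(abs) and other parameters are shown on radar plots normalized to control.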

Lolium perenne [6] = experiment: Inhibition of photosynthetic efficiency in Lolium perenne (perennial ryegrass) at 100 uM measured 72 hr post compound application; assay type: functional; in short: as §2
Lolium perenne [7] = experiment: Inhibition of photosynthetic efficiency in Lolium perenne (perennial ryegrass) at 100 uM measured 24 hr post compound application; assay type: functional; in short: as §2
Lolium perenne [8] = experiment: Inhibition of photosynthetic efficiency in Lolium perenne (perennial ryegrass) at 100 uM measured 48 hr post compound application; assay type: functional, organism-based; in short: as §2
Spinacia oleracea [9] = experiment: Effect on photosynthesis efficiency in Spinacia oleracea (spinach) leaves freshly lysed chloroplasts assessed as change in chlorophyll a fluorescence at 150 to 450 uM; assay type: functional
In short: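 Freshly lysed spinach thylakoids (20 μg Chl) were placed on filter paper with a dot-blot apparatus and dipped in 3 mL basal electron transport medium without MV, containing compound. After 5 min dark adaptation, fluorescence was excited with 3000 μmol m-2 s-1 650 nm LED light (2 s pulse) at room temperature. Wt = (Ft−F0)/(FJ−F0), difference from control used for K-band; five replicates.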

[10] = target: Photosystem II protein D1 (Spinacia oleracea) (UniProt P69560); experiment: Inhibition of uncoupled photosystem II electron transport and partial reactions in Spinacia oleracea (spinach) leaves assessed as electron transport rate from water to DCPIP at 300 uM measured per mg of chlorophyll relative to untreated control; set-up: scale not given: the % may be the effect or the level left
[11] = target: Photosystem II protein D1 (Spinacia oleracea) (UniProt P69560); experiment: Inhibition of uncoupled photosystem II electron transport and partial reactions in Spinacia oleracea (spinach) leaves assessed as electron transport rate from water to DCPIP at 200 uM measured per mg of chlorophyll relative to untreated control; set-up: scale not given: the % may be the effect or the level left
[12] = target: Photosystem II protein D1 (Spinacia oleracea) (UniProt P69560); experiment: Inhibition of uncoupled photosystem II electron transport and partial reactions in Spinacia oleracea (spinach) leaves assessed as electron transport rate from water to DCPIP at 100 uM measured per mg of chlorophyll relative to untreated control; set-up: scale not given: the % may be the effect or the level left
[13] = target: Photosystem II protein D1 (Spinacia oleracea) (UniProt P69560); experiment: Inhibition of uncoupled photosystem II electron transport and partial reactions in Spinacia oleracea (spinach) leaves assessed as electron transport rate from water to SiMo at 300 uM measured per mg of chlorophyll relative to untreated control; set-up: scale not given: the % may be the effect or the level left
In short: (§3)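 Uncoupled partial PSII reaction from water to silicomolybdate, run in the PSII medium (sorbitol, KCl, MgCl2, KCN, 15 mM tricine-KOH pH 8.0, 6 mM NH4Cl, 20 μg Chl/mL, 1 min light). DCBQ/DBMIB were replaced by 200 μM SiMo plus 10 μM DCMU. Rates are in μequiv e-/h mg Chl, relative to control, three replicates.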

[14] = target: Photosystem II protein D1 (Spinacia oleracea) (UniProt P69560); experiment: Inhibition of uncoupled photosystem II electron transport and partial reactions in Spinacia oleracea (spinach) leaves assessed as electron transport rate from water to SiMo at 200 uM measured per mg of chlorophyll relative to untreated control; set-up: scale not given: the % may be the effect or the level left; in short: as §3
[15] = target: Photosystem II protein D1 (Spinacia oleracea) (UniProt P69560); experiment: Inhibition of uncoupled photosystem II electron transport and partial reactions in Spinacia oleracea (spinach) leaves assessed as electron transport rate from water to SiMo at 100 uM measured per mg of chlorophyll relative to untreated control; set-up: scale not given: the % may be the effect or the level left; in short: as §3
[16] = target: Photosystem II protein D1 (Spinacia oleracea) (UniProt P69560); experiment: Inhibition of uncoupled photosystem II electron transport and partial reactions in Spinacia oleracea (spinach) leaves assessed as electron transport rate from water to DCBQ at 300 uM measured per mg of chlorophyll relative to untreated control; set-up: scale not given: the % may be the effect or the level left
In short: (§4)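 Uncoupled PSII water-to-DCBQ rate: 3 mL of 100 mM sorbitol, 10 mM KCl, 5 mM MgCl2, 0.5 mM KCN, 15 mM tricine-KOH pH 8.0, with 100 μM DCBQ, 1 μM DBMIB, 6 mM NH4Cl and chloroplasts at 20 μg Chl/mL, illuminated 1 min. Rates are in μequiv e-/h mg Chl, percent of control, three replicates.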

[17] = target: Photosystem II protein D1 (Spinacia oleracea) (UniProt P69560); experiment: Inhibition of uncoupled photosystem II electron transport and partial reactions in Spinacia oleracea (spinach) leaves assessed as electron transport rate from water to DCBQ at 200 uM measured per mg of chlorophyll relative to untreated control; set-up: scale not given: the % may be the effect or the level left; in short: as §4
[18] = target: Photosystem II protein D1 (Spinacia oleracea) (UniProt P69560); experiment: Inhibition of uncoupled photosystem II electron transport and partial reactions in Spinacia oleracea (spinach) leaves assessed as electron transport rate from water to DCBQ at 100 uM measured per mg of chlorophyll relative to untreated control; set-up: scale not given: the % may be the effect or the level left; in short: as §4
[19] = target: Photosystem II protein D1 (Spinacia oleracea) (UniProt P69560); experiment: Inhibition of uncoupled photosystem II electron transport and partial reactions in Spinacia oleracea (spinach) leaves assessed as electron transport rate from water to DCPIP at 50 uM measured per mg of chlorophyll relative to untreated control; set-up: scale not given: the % may be the effect or the level left
[20] = target: Photosystem II protein D1 (Spinacia oleracea) (UniProt P69560); experiment: Inhibition of uncoupled photosystem II electron transport and partial reactions in Spinacia oleracea (spinach) leaves assessed as electron transport rate from water to SiMo at 50 uM measured per mg of chlorophyll relative to untreated control; set-up: scale not given: the % may be the effect or the level left; in short: as §3
Spinacia oleracea [21] = experiment: Increase in Magnesium-transporting ATPase activity in Spinacia oleracea (spinach) leaves chloroplasts thylakoids at 200 uM; in short: as §1
Spinacia oleracea [22] = experiment: Increase in Magnesium-transporting ATPase activity in Spinacia oleracea (spinach) leaves chloroplasts thylakoids at 300 uM; in short: as §1
[23] = target: Photosystem II protein D1 (Spinacia oleracea) (UniProt P69560); experiment: Inhibition of uncoupled photosystem II electron transport and partial reactions in Spinacia oleracea (spinach) leaves assessed as electron transport rate from water to DCBQ at 50 uM measured per mg of chlorophyll relative to untreated control; set-up: scale not given: the % may be the effect or the level left; in short: as §4
Spinacia oleracea [24] = experiment: Inhibition of basal electron transport from water to MV in Spinacia oleracea (spinach) leaves chloroplasts up to 300 uM using Clark type electrode system based method; assay type: functional, organism-based
Spinacia oleracea [25] = experiment: Inhibition of uncoupled electron transport from water to MV in Spinacia oleracea (spinach) leaves chloroplasts up to 300 uM using Clark type electrode system based method; assay type: functional, organism-based
In short: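 Water-to-MV electron transport measured with a Clark electrode in the basal medium (20 μg Chl/mL, 50 μM MV, 15 mM tricine-KOH pH 8.0, 1 min illumination), with 6 mM NH4Cl added as uncoupler.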

Spinacia oleracea [26] = experiment: Inhibition of phosphorylating noncyclic electron transport from water to MV in Spinacia oleracea (spinach) leaves chloroplasts up to 300 uM using Clark type electrode system based method; assay type: functional
In short: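 Clark-electrode measurement of water-to-MV electron flow in the basal medium (sorbitol, KCl, MgCl2, 0.5 mM KCN, 50 μM MV, 15 mM tricine-KOH pH 8.0; 20 μg Chl/mL; 1 min light), with 1 mM ADP and 3 mM KH2PO4 added.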

Spinacia oleracea [27] = experiment: Increase in Magnesium-transporting ATPase activity in Spinacia oleracea (spinach) leaves chloroplasts thylakoids at 100 uM; in short: as §1
Physalis ixocarpa [28] = experiment: Effect on biomass production in Physalis ixocarpa assessed as plant dry weight at 200 uM measured 14 days post compound application relative to untreated control; assay type: functional
In short: (§5)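 Greenhouse-grown plants (pots, watered daily, 25 to 30 °C) of similar size, sprayed at 15 (P. ixocarpa) or 18 (L. perenne) days after emergence. Compound taken from a 20 mM DMSO stock into aqueous 0.05% w/v Tween-20; controls were sprayed with water containing the same DMSO and Tween-20. Plants harvested at ground level, oven-dried at 65 °C to constant weight, then weighed.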

Physalis ixocarpa [29] = experiment: Effect on biomass production in Physalis ixocarpa assessed as plant dry weight at 100 uM measured 14 days post compound application relative to untreated control; assay type: functional; in short: as §5
Lolium perenne [30] = experiment: Effect on biomass production in Lolium perenne (perennial ryegrass) assessed as plant dry weight at 100 uM measured 14 days post compound application relative to untreated control; assay type: functional; in short: as §5
Lolium perenne [31] = experiment: Effect on biomass production in Lolium perenne (perennial ryegrass) assessed as plant dry weight at 200 uM measured 14 days post compound application relative to untreated control; assay type: functional; in short: as §5
Physalis ixocarpa [32] = experiment: Effect on photosynthetic efficiency in Physalis ixocarpa intact leaves assessed as increase in PI(abs) level at 100 uM measured 72 hr post compound application; assay type: functional; conditions: in the assay text read “at 200 uM” for “at 100 uM”
In short: (§6)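 P. ixocarpa plants sprayed 15 days after emergence (greenhouse, 25-30 °C; 20 mM DMSO stock diluted into 0.05% Tween-20; vehicle-sprayed controls). Leaves dark-adapted 15 min, then excited with 650 nm red LED light at 3000 μmol photons m-2 s-1. Chl a OJIP transients recorded with a Handy PEA at room temperature. PI(abs) is normalized to control; K-, J- and I-bands come from variable fluorescence difference curves; five replicates.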

Physalis ixocarpa [33] = experiment: Inhibition of photosynthetic efficiency in Physalis ixocarpa intact leaves assessed as loss of K-bands at 200 uM measured 72 hr post compound application; assay type: functional, organism-based; in short: as §6
Physalis ixocarpa [34] = experiment: Inhibition of photosynthetic efficiency in Physalis ixocarpa intact leaves assessed as reduction in PI(abs) level at 100 uM measured 72 hr post compound application; assay type: functional; in short: as §6
Physalis ixocarpa [35] = experiment: Inhibition of photosynthetic efficiency in Physalis ixocarpa intact leaves assessed as reduction in PI(abs) level at 200 uM measured 48 hr post compound application; assay type: functional; in short: as §6
Physalis ixocarpa [36] = experiment: Inhibition of photosynthetic efficiency in Physalis ixocarpa intact leaves assessed as reduction in PI(abs) level at 100 uM measured 48 hr post compound application; assay type: functional; in short: as §6
Physalis ixocarpa [37] = experiment: Inhibition of photosynthetic efficiency in Physalis ixocarpa intact leaves assessed as effect on OJIP transients at 100 uM measured 24 hr post compound application; assay type: functional, organism-based; in short: as §6

Compound: C[C@H]1C(=O)CC[C@@H]2[C@]1(C)CC[C@H]1[C@@]2(C)CC[C@@]2(C)[C@@H]3C[C@](C)(CO)CC[C@]3(C)CC[C@]12C
inhibition (Spinacia oleracea [1]): inactive

Activity (Spinacia oleracea [2]): 234%
Activity (Spinacia oleracea [3]): 252%
Activity (Spinacia oleracea [4]): 128%
Compound: Cl.N

Activity [10]: 100%
Activity [11]: 95%
Activity [12]: 108%
Activity [13]: 0%
Activity [14]: 10%
Activity [15]: 20%
Activity [16]: 44%
Activity [17]: 50%
Activity [18]: 68%
Activity [19]: 105%
Activity [20]: 60%
Activity (Spinacia oleracea [21]): 116%
Activity (Spinacia oleracea [22]): 126%
Activity [23]: 89%
IC50 (Spinacia oleracea [1]; read-out: I50): 124 µM
Activity (Spinacia oleracea [27]): 110%
Compound: C[C@H]1C(=O)CC[C@@H]2[C@]1(C)CC[C@H]1[C@@]2(C)CC[C@@]2(C)[C@@H]3CC(C)(C)CC[C@]3(CO)CC[C@]12C [CANOPHYLLOL]
inhibition (Lolium perenne [5]): inactive
inhibition at 100 µM (Lolium perenne [6]): 15%
inhibition at 100 µM (Lolium perenne [7]): 50%
inhibition (Lolium perenne [8]): inactive
Activity (Spinacia oleracea [9]): Active
inhibition (Spinacia oleracea [24]): Active
inhibition (Spinacia oleracea [25]): Active
inhibition (Spinacia oleracea [26]): Active
Activity (Physalis ixocarpa [28]): 99%
Activity (Physalis ixocarpa [29]): 81.5%
Activity (Lolium perenne [30]): 117.1%
Activity (Lolium perenne [31]): 140.3%
Activity (Physalis ixocarpa [32]): 10%
inhibition (Physalis ixocarpa [33]): Active
inhibition at 100 µM (Physalis ixocarpa [34]): 25%
inhibition at 200 µM (Physalis ixocarpa [35]): 10%
inhibition at 100 µM (Physalis ixocarpa [36]): 10%
inhibition (Physalis ixocarpa [37]): inactive
